Assay results published in ChEMBL document CHEMBL1135739, “Radiolabeled amino acids for tumor imaging with PET: radiosynthesis and biological evaluation of 2-amino-3-[18F]fluoro-2-methylpropanoic acid and 3-[18F]fluoro-2-methyl-2-(methylamino)propanoic acid” (J Med Chem, 2002).

Assays:
Rattus norvegicus [1] = species on record: Rattus norvegicus; assay: Radioactivity distribution in muscle of normal fischer rat after injection of [18F]fluoro-2-methylpropanoic acid after 30 min.; assay type: ADME, organism-based, Muscle tissue; conditions: in vivo, 0.5 h
Summary of the method: (§1)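 Male Fischer 344 rats (200–250 g), fed ad libitum, anesthetized with intramuscular ketamine:xylazine (1:1, 0.1 mL/100 g). About 85 μCi tracer in 0.3 mL sterile water was given by tail-vein catheter. Groups of four were killed at 5, 30, 60 or 120 min. Tissues were weighed and gamma-counted against dose standards, decay-corrected, and expressed as %ID/g (mean ± standard error).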

Rattus norvegicus [2] = species on record: Rattus norvegicus; assay: Radioactivity distribution in muscle of normal fischer rat after injection of [18F]-fluoro-2-methylpropanoic acid after 60 min.; assay type: ADME, organism-based, Muscle tissue; conditions: in vivo, 1 h; summary of the method: as §1
Rattus norvegicus [3] = species on record: Rattus norvegicus; assay: Radioactivity distribution in testis of normal fischer rat after injection of [18F]fluoro-2-methylpropanoic acid after 60 min.; assay type: ADME, organism-based; conditions: in vivo, 1 h
Summary of the method: (§2)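 Male Fischer 344 rats (200–250 g), fed ad libitum, under intramuscular ketamine:xylazine anesthesia, got ~85 μCi radiotracer in 0.3 mL sterile water by tail-vein catheter. Groups of four were killed at 5, 30, 60 or 120 min. Dissected tissues were weighed and gamma-counted with dose standards. Counts were decay-corrected and given as %ID/g, mean ± standard error. Tissues were compared by one-way ANOVA.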

Rattus norvegicus [4] = species on record: Rattus norvegicus; assay: Radioactivity distribution in liver of normal fischer rat after injection of [18F]-fluoro-2-methylpropanoic acid after 120 min.; assay type: ADME, organism-based; conditions: in vivo, 2 h; summary of the method: as §1
Rattus norvegicus [5] = species on record: Rattus norvegicus; assay: Radioactivity distribution in pancreas of tumor-bearing fischer rat after injection of [18F]-fluoro-2-methylpropanoic acid after 5 min; assay type: ADME, organism-based; conditions: in vivo
Summary of the method: (§3)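 Male Fischer 344 rats carried intracranial 9L gliosarcoma, stereotactically implanted (4×10^4 cells) and used 17–19 days later. Awake, restrained animals received about 35 μCi tracer in 0.3 mL sterile water via the tail vein and were killed at 5, 60 or 120 min (n = 4–5). Tissues were weighed, gamma-counted, decay-corrected and reported as %ID/g ± standard error.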

Rattus norvegicus [6] = species on record: Rattus norvegicus; assay: Radioactivity distribution in pancreas of normal fischer rat after injection of [18F]fluoro-2-methylpropanoic acid after 120 min.; assay type: ADME, organism-based; conditions: in vivo, 2 h; summary of the method: as §1
Rattus norvegicus [7] = species on record: Rattus norvegicus; assay: Radioactivity distribution in lung of tumor-bearing fischer rat after injection of [18F]-fluoro-2-methylpropanoic acid after 120 min; assay type: ADME, organism-based; conditions: in vivo, 2 h; summary of the method: as §3
Rattus norvegicus [8] = species on record: Rattus norvegicus; assay: Radioactivity distribution in liver of normal fischer rat after injection of [18F]fluoro-2-methylpropanoic acid after 60 min.; assay type: ADME, organism-based; conditions: in vivo, 1 h; summary of the method: as §1
Rattus norvegicus [9] = species on record: Rattus norvegicus; assay: Radioactivity distribution in bone of normal fischer rat after injection of [18F]fluoro-2-methylpropanoic acid after 60 min.; assay type: ADME, organism-based, Bone element; conditions: in vivo, 1 h
Summary of the method: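 Normal male Fischer 344 rats (200–250 g), anesthetized with i.m. ketamine:xylazine (1:1), got ~85 μCi of tracer in 0.3 mL sterile water i.v. via tail-vein catheter. Groups of four were killed at 5, 30, 60 or 120 min. Tissues were weighed and gamma-counted against dose standards, and counts were decay-corrected to %ID/g. Results are mean ± standard error (n = 4), compared by one-way ANOVA.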

Rattus norvegicus [10] = species on record: Rattus norvegicus; assay: Radioactivity distribution in liver of tumor-bearing fischer rat after injection of [18F]fluoro-2-methylpropanoic acid after 120 min; assay type: ADME, organism-based; conditions: in vivo, 2 h; summary of the method: as §3
Rattus norvegicus [11] = species on record: Rattus norvegicus; assay: Radioactivity distribution in lung of tumor-bearing fischer rat after injection of [18F]fluoro-2-methylpropanoic acid after 60 min; assay type: ADME, organism-based; conditions: in vivo, 1 h; summary of the method: as §3
Rattus norvegicus [12] = species on record: Rattus norvegicus; assay: Radioactivity distribution in spleen of normal fischer rat after injection of [18F]fluoro-2-methylpropanoic acid after 60 min.; assay type: ADME, organism-based; conditions: in vivo, 1 h; summary of the method: as §2

For `CC(N)(C[18F])C(=O)O.Cl` (configuration not stated), the ID/g (Rattus norvegicus [1]) was 0.22%, the ID/g (Rattus norvegicus [2]) was 0.26% and the ID/g (Rattus norvegicus [3]) was 0.12%. It also gave an ID/g (Rattus norvegicus [4]) of 0.48%, an ID/g (Rattus norvegicus [5]) of 5.31% and an ID/g (Rattus norvegicus [6]) of 2.48%. The ID/g (Rattus norvegicus [7]) was 0.24%, the ID/g (Rattus norvegicus [8]) was 0.5% and the ID/g (Rattus norvegicus [9]) was 0.19%. For the same molecule, the ID/g (Rattus norvegicus [10]) was 0.25%, the ID/g (Rattus norvegicus [11]) was 0.38% and the ID/g (Rattus norvegicus [12]) was 0.5%.
